The results in this text go back to ChEMBL document CHEMBL1143267, “Type II NADH dehydrogenase of the respiratory chain of Plasmodium falciparum and its inhibitors” (Bioorg Med Chem Lett, 2009).

For orientation: pIC50 means the IC50 on a negative log10 scale, so that one unit is a factor of ten. Low readings indicate a large IC50, high ones a small IC50. By Km is commonly meant the substrate concentration at which the rate is half of its maximum. A word on the kcat: it is the maximal rate divided by the concentration of active sites.

Assay [1] concerns Plasmodium falciparum. In words: Antimalarial activity against Plasmodium falciparum DD2 expressing Saccharomyces cerevisiae DHOD by [3H]hypoxanthine uptake. The assay is classed as functional, organism-based. The gist of the method:
(§1)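 Asexual parasite proliferation measured by [3H]-hypoxanthine incorporation dose–effect curves, in parental DD2 and a transgenic DD2 line expressing yeast cytoplasmic DHOD. IC50 from three independent experiments. Antimycin A, a mixture of A1–A4, expressed in mg/mL.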

Assay [2] concerns the target T1, Dihydroorotate dehydrogenase (Plasmodium falciparum, UniProt Q54A96).
T1 sequence (Q54A96 whole entry): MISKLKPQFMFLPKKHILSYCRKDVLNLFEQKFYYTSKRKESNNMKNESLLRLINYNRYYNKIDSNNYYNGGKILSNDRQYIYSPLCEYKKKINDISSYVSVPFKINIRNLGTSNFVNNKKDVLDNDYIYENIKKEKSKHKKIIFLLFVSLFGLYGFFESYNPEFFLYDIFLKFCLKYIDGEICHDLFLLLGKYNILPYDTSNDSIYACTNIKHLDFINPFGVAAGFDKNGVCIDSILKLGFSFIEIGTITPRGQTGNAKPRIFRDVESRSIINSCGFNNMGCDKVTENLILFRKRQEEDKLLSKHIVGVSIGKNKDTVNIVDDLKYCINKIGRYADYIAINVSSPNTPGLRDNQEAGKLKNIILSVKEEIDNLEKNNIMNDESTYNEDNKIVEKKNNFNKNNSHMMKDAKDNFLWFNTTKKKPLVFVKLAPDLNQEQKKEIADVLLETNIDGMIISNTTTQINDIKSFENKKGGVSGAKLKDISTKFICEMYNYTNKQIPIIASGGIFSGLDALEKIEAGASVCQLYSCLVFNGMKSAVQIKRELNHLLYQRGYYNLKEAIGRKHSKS
Put plainly: Inhibition of Plasmodium falciparum DHOD. The essentials: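 DCIP-coupled chromogenic assay with 500 µM L-dihydroorotate and 115 µM CoQ0 as electron acceptor. Compounds tested up to 10 µM. IC50 from three independent experiments.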

The target of assay [3] is T2, Dihydroorotate dehydrogenase (fumarate) (Saccharomyces cerevisiae S288c, UniProt P28272).
T2 sequence (P28272 whole entry): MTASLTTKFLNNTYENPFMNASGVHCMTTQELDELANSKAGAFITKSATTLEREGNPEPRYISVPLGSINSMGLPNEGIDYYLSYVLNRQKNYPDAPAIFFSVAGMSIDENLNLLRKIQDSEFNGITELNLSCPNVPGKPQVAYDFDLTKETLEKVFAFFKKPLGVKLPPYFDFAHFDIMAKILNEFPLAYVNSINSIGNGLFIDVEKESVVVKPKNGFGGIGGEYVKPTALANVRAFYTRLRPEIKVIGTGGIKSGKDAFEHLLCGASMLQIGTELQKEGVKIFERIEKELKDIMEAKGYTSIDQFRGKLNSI
Put plainly: Inhibition of Saccharomyces cerevisiae DHOD.

Assay [4] is described as follows: Inhibition of Plasmodium falciparum NDH2. The essentials: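 Purified recombinant His-tagged enzyme, HEPES pH 8.0. Reaction with 200 µM NADH and 100 µM CoQ0. NAD+ product quantified by fluorescence after acetophenone/formic acid derivatisation at 100 °C (ex 372/em 444 nm). Compounds tested up to 10 µM. IC50 from three independent experiments.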
In assay [5] the test system is Plasmodium falciparum. In words: Antimalarial activity against Plasmodium falciparum DD2 by [3H]hypoxanthine uptake. The assay is classed as functional, organism-based. The essentials:
as §1

The test system of assay [6] is Plasmodium falciparum. In words: Activity of Plasmodium falciparum NDH2 expressed in Escherichia coli by Michaelis-Menten plot. The gist of the method: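 Full-length enzyme with C-terminal 6xHis tag, purified in 0.5% Triton X-100. NAD+ formed was quantified by fluorescence: acetophenone base, then formic acid at 100 °C, excitation 372 nm, emission 444 nm. HEPES pH 8.0. One substrate (electron acceptor or NADH) varied while the other was fixed at 500 µM. Km and kcat from best-fit Michaelis–Menten curves, three independent experiments.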

pIC50: −log10 of the molar value.

Consider `CCCCCCCCCCCCc1cc(=O)c2ccccc2n1O`, for which the negative logarithm of the IC50 (pIC50) in assay [1] is less than 5.00; in assay [2] it was 5.40; in assay [3], less than 5.00; in assay [4], less than 5.00.

Take `c1ccc2c(c1)[I+]c1ccccc1-2` [DIPHENYLENEIODONIUM CHLORIDE]: the negative-log IC50 (pIC50) in assay [2] is less than 5.00.

Regarding `O=c1cc(-c2ccccc2)oc2ccccc12` [FLAVONE], the pIC50 was 8.70 in assay [5]; less than 5.00 in assay [1]; less than 5.00 in assay [2]; less than 5.00 in assay [3]; less than 5.00 in assay [4].

As for `C[C@@H]1CC[C@H]2[C@@H](C)C(=O)O[C@@H]3O[C@@]4(C)CC[C@@H]1[C@]32OO4` [ARTEMISININ], the pIC50 in assay [1] was 8.22; in assay [2], less than 5.00; in assay [3], less than 5.00; in assay [4], less than 5.00.

Regarding `CCCCCC[C@H]1C(=O)O[C@H](C)[C@H](NC(=O)c2cccc(NC=O)c2O)C(=O)O[C@@H](C)[C@@H]1OC(=O)CC(C)C` [ANTIMYCIN A], the pIC50 in assay [1], in assay [2], in assay [3] and in assay [4] was less than 5.00 each time.

Turning to `c1ccc([I+]c2ccccc2)cc1` [DIPHENYLIODONIUM CHLORIDE], the pIC50 in assay [5] was 4.91; in assay [1], 4.97; in assay [2], less than 5.00; in assay [3], less than 5.00; in assay [4], less than 5.00.

For `C=C(C)[C@H]1Cc2c(ccc3c2O[C@@H]2COc4cc(OC)c(OC)cc4[C@@H]2C3=O)O1` [ROTENONE], the pIC50 in assay [5], in assay [1], in assay [2], in assay [3] and in assay [4] was less than 5.00 throughout.

`CC1=CC(=O)c2ccccc2C1=O`: in assay [6], the Michaelis constant (Km) was 239 µM and the turnover number (kcat) came out at 4.6 min⁻¹.

For the molecule `O=C1C=CC(=Nc2cc(Cl)c(O)c(Cl)c2)C=C1`, in assay [6], the Michaelis-Menten constant (Km) came out at 4.6 µM and the kcat amounted to 1.9 min⁻¹.

Turning to `O=C1C(O)=C([C@H]2CC[C@H](c3ccc(Cl)cc3)CC2)C(=O)c2ccccc21` [ATOVAQUONE], the negative-log IC50 (pIC50) in assay [5] is 8.70; in assay [1] it was less than 5.00; in assay [2], less than 5.00; in assay [3], less than 5.00; in assay [4], less than 5.00.
